ChEMBL document CHEMBL1149089, “Evaluation of potent and selective small-molecule antagonists for the CXCR2 chemokine receptor” (J Med Chem, 2004)

Tests used:
[1] = target: T1, C-X-C chemokine receptor type 1 (Homo sapiens, UniProt P25024); assay: Inhibition of binding of IL-8 to membranes of cloned CXC chemokine receptor 1 expressed in CHO Cells using [125I]IL-8 radioligand
T1 sequence (P25024 whole entry): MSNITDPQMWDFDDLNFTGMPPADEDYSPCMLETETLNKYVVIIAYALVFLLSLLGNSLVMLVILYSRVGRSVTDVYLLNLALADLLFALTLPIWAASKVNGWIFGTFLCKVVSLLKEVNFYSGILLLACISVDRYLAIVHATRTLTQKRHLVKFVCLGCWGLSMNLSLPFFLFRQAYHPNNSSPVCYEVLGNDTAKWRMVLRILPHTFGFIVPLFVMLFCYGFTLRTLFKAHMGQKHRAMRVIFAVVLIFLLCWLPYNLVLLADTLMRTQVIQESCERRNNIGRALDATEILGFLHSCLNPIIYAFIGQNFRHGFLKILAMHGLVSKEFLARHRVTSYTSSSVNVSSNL
Summary of the method: (§1)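 Membranes from CHO cells stably expressing CXCR1 or CXCR2; competition against radiolabeled human recombinant [125I]IL-8; IC50 given as mean ± SEM of three individual experiments.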

[2] = target: T2, C-X-C chemokine receptor type 2 (Homo sapiens, UniProt P25025); assay: Inhibition of binding of IL-8 to membranes of cloned CXC chemokine receptor 2 expressed in CHO Cells using [125I]IL-8 radioligand; summary of the method: as §1
T2 sequence (P25025 whole entry): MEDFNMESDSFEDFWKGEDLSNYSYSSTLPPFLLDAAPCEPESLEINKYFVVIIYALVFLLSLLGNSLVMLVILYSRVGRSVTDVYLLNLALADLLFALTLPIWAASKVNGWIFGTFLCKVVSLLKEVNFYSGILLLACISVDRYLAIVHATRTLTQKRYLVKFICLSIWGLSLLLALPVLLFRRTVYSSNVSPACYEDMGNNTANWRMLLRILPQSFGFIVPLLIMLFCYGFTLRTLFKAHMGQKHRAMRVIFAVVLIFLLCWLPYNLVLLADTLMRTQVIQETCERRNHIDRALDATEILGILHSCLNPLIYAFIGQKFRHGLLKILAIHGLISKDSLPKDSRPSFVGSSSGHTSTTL

[3] = species on record: Homo sapiens; assay: Compound was evaluated for GROalpha-mediated calcium mobilization in human polymorphonuclear neutrophils(PMNs); type: functional
Summary of the method: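 Human neutrophils stimulated with GROα, the CXCR2-selective ligand; calcium mobilization measured; mean ± SEM of at least three separate determinations.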

[4] = tested on: Oryctolagus cuniculus; assay: Compound was evaluated for inhibition of topical model of delayed type hypersensitivity (DTH) at a dose of 1000 ug in rabbits; type: functional
Summary of the method: (§2)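 Rabbits sensitized by complete Freund's adjuvant injected in the nape of the neck; challenged intradermally 5 weeks later with tuberculin (10 units PPD). Compound in methanol (50 µL) or methanol vehicle applied topically to PPD sites 5 min after challenge and reapplied 4 h later. Skin-fold thickness at challenge site measured 48 h after challenge; % inhibition versus vehicle.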

[5] = tested on: Oryctolagus cuniculus; assay: Compound was evaluated for inhibition of topical model of delayed type hypersensitivity (DTH) at a dose of 62.5 ug in rabbits; type: functional; summary of the method: as §2
[6] = tested on: Oryctolagus cuniculus; assay: Compound was evaluated for inhibition of topical model of delayed type hypersensitivity (DTH) at a dose of 500 ug in rabbits; type: functional
Summary of the method: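 Rabbits sensitized by complete Freund's adjuvant injection in the nape of the neck, then challenged intradermally 5 weeks later with tuberculin (10 units PPD). At 5 min post-challenge, compound in methanol (50 µL) or methanol vehicle was applied topically to PPD sites and reapplied 4 h later. Skin-fold thickness at the challenge site was read 48 h after PPD; % inhibition reported.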

| SMILES | IC50 [1] | IC50 [2] | IC50 [3] | Inhibition [4] | Inhibition [5] | Inhibition [6] |
| --- | --- | --- | --- | --- | --- | --- |
| O=C(Nc1ccccc1)Nc1cc([N+](=O)[O-])ccc1O | 46200 nM | 10900 nM | 13800 nM |  |  |  |
| N#Cc1ccc(NC(=O)Nc2ccccc2)c(O)c1 | 21000 nM | 200 nM | 120 nM | 21% |  |  |
| N#Cc1c(Cl)ccc(NC(=O)Nc2ccccc2Br)c1O | 11100 nM | 57 nM | 7.5 nM |  | 3% |  |
| N#Cc1ccc(NC(=O)Nc2ccccc2Br)c(O)c1Cl | 4200 nM | 22 nM | 2.6 nM |  |  |  |
| N#Cc1ccc(NC(=O)Nc2ccccc2Br)c(O)c1 | 15100 nM | 25 nM | 53 nM |  |  | 31% |
| N#Cc1ccc(NC(=O)Nc2ccccc2Br)c(O)c1Br | 2600 nM | 6 nM | 0.79 nM |  |  | 33% |
| O=C(Nc1ccccc1)Nc1ccc([N+](=O)[O-])cc1O | 18200 nM | 320 nM | 339 nM |  |  |  |
| O=C(Nc1ccccc1)Nc1cccc([N+](=O)[O-])c1O | 33200 nM | 860 nM | 511 nM |  |  |  |
